Measurements taken from ChEMBL document CHEMBL3244414, “Structure-activity relationships among the O-acyl derivatives of leucomycin. Correlation of minimal inhibitory concentrations with binding to Escherichia coli ribosomes” (J Med Chem, 1977).
≈ marks a conversion by molar mass, not a printed value.

Experiments:
Staphylococcus aureus = experiment: Antimicrobial activity against Staphylococcus aureus ATCC 6538P by agar dilution method; type: functional; settings: Staphylococcus aureus, ATCC 6538P; read-out: MIC
How it was run: (§1)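 Read-out is the minimal inhibitory concentration, found by agar dilution against the named strain.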

Bacillus spizizenii = experiment: Antimicrobial activity against Bacillus subtilis ATCC 6633 by agar dilution method; type: functional; settings: Bacillus spizizenii, ATCC 6633; read-out: MIC; how it was run: as §1
Klebsiella pneumoniae = experiment: Antimicrobial activity against Klebsiella pneumoniae ATCC 10031 by agar dilution method; type: functional; settings: Klebsiella pneumoniae, ATCC 10031; read-out: MIC; how it was run: as §1
[1] = molecular target: Bacterial 70S ribosome (Bacteria) (UniProt P0A7V0+P60723+P0AG67+P0A7R5+P0A7R9+P0A7S3+P0A7S9+P0AG59+P0ADZ4+P0A7T3+P0AG63+P0A7T7+P0A7U3+P0A7U7+P68679+P0A7V3+P0A7V8+P0A7W1+P02358+P02359+P0A7W7+P0A7X3+P0A7J3+P0A7J7+P0AA10+P0ADY3+P02413+P0ADY7+P0AG44+P0C018+P0A7K6+P0A7L0+P0A7L3+P0AG48+P61175+P0ADZ0+P60624+P68919+P0A7L8+P0A7M2+P0A7M6+P60422+P0AG51+P0A7N1+P0A7M9+P0A7N4+P0A7N9+P0A7P5+P0A7Q1+Q2EEQ2+P0A7Q6+P60438+P62399+P0AG55+P0A7K2); experiment: (§2) Displacement of [14C]erythromycin from Escherichia coli ribosomes after 30 mins by scintillation spectrometer analysis
How it was run: (§3)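 NH4Cl-washed E. coli ribosomes with [14C]erythromycin A and varied competitor concentrations in 0.01 M Tris-HCl pH 7.2, 0.1 M KCl, 0.004 M MgCl2, 0.01 M NH4Cl. Incubated 30 min at 24 °C, stopped by dilution in cold Tris/KCl/MgCl2 buffer, membrane-filtered, washed three times, dried, scintillation counted. Reports the concentration giving 50% inhibition of binding.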

Bacterial 70S ribosome = experiment: as §2; how it was run: as §3

Row | Compound | MIC (Staphylococcus aureus) | MIC (Bacillus spizizenii) | MIC (Klebsiella pneumoniae) | pK50 [1] | IC50 (Bacterial 70S ribosome)
1 | CCCC(=O)O[C@H]1/C=C/C=C/C[C@@H](C)OC(=O)C[C@@H](OC(C)=O)[C@H](OC)[C@@H](O[C@@H]2O[C@H](C)[C@@H](O[C@H]3C[C@@](C)(O)[C@@H](OC(=O)CC(C)C)[C@H](C)O3)[C@H](N(C)C)[C@H]2O)[C@@H](CC=O)C[C@H]1C | 3.1 µg/mL (≈ 3.45 µM) | 1.6 µg/mL (≈ 1.78 µM) | 100 µg/mL (≈ 111 µM) | 5.7 | 1900 nM
2 | CCC(=O)O[C@H]1/C=C/C=C/C[C@@H](C)OC(=O)C[C@@H](O)[C@H](OC)[C@@H](O[C@@H]2O[C@H](C)[C@@H](O[C@H]3C[C@@](C)(O)[C@@H](OC(=O)C(C)CC)[C@H](C)O3)[C@H](N(C)C)[C@H]2O)[C@@H](CC=O)C[C@H]1C (some centres undefined) | 1.6 µg/mL (≈ 1.9 µM) | 0.8 µg/mL (≈ 0.95 µM) | 50 µg/mL (≈ 59.4 µM) | 5.8 | 1700 nM
3 | CCCC(=O)O[C@H]1[C@H](C)O[C@@H](O[C@H]2[C@H](N(C)C)[C@@H](O)[C@H](O[C@H]3[C@@H](CC=O)C[C@@H](C)[C@@H](O)/C=C/C=C/C[C@@H](C)OC(=O)C[C@@H](O)[C@@H]3OC)O[C@@H]2C)C[C@@]1(C)O | 0.4 µg/mL (≈ 0.518 µM) | 0.8 µg/mL (≈ 1.04 µM) | 12.5 µg/mL (≈ 16.2 µM) | 6 | 1100 nM
4 | CCCC(=O)O[C@H]1[C@H](C)O[C@@H](O[C@H]2[C@H](N(C)C)[C@@H](OC(=O)CCC(=O)O)[C@H](O[C@H]3[C@@H](CC=O)C[C@@H](C)[C@@H](O)/C=C/C=C/C[C@@H](C)OC(=O)C[C@@H](O)[C@@H]3OC)O[C@@H]2C)C[C@@]1(C)O | 1.6 µg/mL (≈ 1.83 µM) | 0.8 µg/mL (≈ 0.917 µM) | 100 µg/mL (≈ 115 µM) | 5.7 | 1900 nM
5 | CCC(=O)O[C@H]1/C=C/C=C/C[C@@H](C)OC(=O)C[C@@H](O)[C@H](OC)[C@@H](O[C@@H]2O[C@H](C)[C@@H](O[C@H]3C[C@@](C)(O)[C@@H](O)[C@H](C)O3)[C@H](N(C)C)[C@H]2O)[C@@H](CC=O)C[C@H]1C | 6.3 µg/mL (≈ 8.31 µM) | 3.1 µg/mL (≈ 4.09 µM) | 100 µg/mL (≈ 132 µM) | 5.4 | 4000 nM
6 | CCC(=O)O[C@H]1/C=C/C=C/C[C@@H](C)OC(=O)C[C@@H](OC(C)=O)[C@H](OC)[C@@H](O[C@@H]2O[C@H](C)[C@@H](O[C@H]3C[C@@](C)(O)[C@@H](OC(=O)CC(C)C)[C@H](C)O3)[C@H](N(C)C)[C@H]2O)[C@@H](CC=O)C[C@H]1C | 3.1 µg/mL (≈ 3.51 µM) | 0.4 µg/mL (≈ 0.452 µM) | 100 µg/mL (≈ 113 µM) | 5.7 | 1900 nM
7 | CO[C@@H]1[C@@H](O[C@@H]2O[C@H](C)[C@@H](O[C@H]3C[C@@](C)(O)[C@@H](O)[C@H](C)O3)[C@H](N(C)C)[C@H]2O)[C@@H](CC=O)C[C@@H](C)[C@@H](O)/C=C/C=C/C[C@@H](C)OC(=O)C[C@H]1OC(C)=O | 12.5 µg/mL (≈ 16.8 µM) | 6.3 µg/mL (≈ 8.47 µM) | 100 µg/mL (≈ 134 µM) | 5 | 10700 nM
8 | CCCC(=O)O[C@H]1[C@H](C)O[C@@H](O[C@H]2[C@H](N(C)C)[C@@H](OC(C)=O)[C@H](O[C@H]3[C@@H](CC=O)C[C@@H](C)[C@@H](O)/C=C/C=C/C[C@@H](C)OC(=O)C[C@@H](OC(C)=O)[C@@H]3OC)O[C@@H]2C)C[C@@]1(C)O | 0.8 µg/mL (≈ 0.935 µM) | 0.8 µg/mL (≈ 0.935 µM) | 100 µg/mL (≈ 117 µM) | 4.7 | 20900 nM
9 | CCCC(=O)O[C@H]1[C@H](C)O[C@@H](O[C@H]2[C@H](N(C)C)[C@@H](OC(=O)CC)[C@H](O[C@H]3[C@@H](CC=O)C[C@@H](C)[C@@H](O)/C=C/C=C/C[C@@H](C)OC(=O)C[C@@H](OC(C)=O)[C@@H]3OC)O[C@@H]2C)C[C@@]1(C)O | 1.6 µg/mL (≈ 1.84 µM) | 0.8 µg/mL (≈ 0.919 µM) | 25 µg/mL (≈ 28.7 µM) | 4.8 | 17800 nM
10 | CCC(=O)O[C@H]1[C@H](O[C@H]2[C@@H](CC=O)C[C@@H](C)[C@@H](OC(=O)CC)/C=C/C=C/C[C@@H](C)OC(=O)C[C@@H](OC(C)=O)[C@@H]2OC)O[C@H](C)[C@@H](O[C@H]2C[C@@](C)(O)[C@@H](OC(=O)CC(C)C)[C@H](C)O2)[C@@H]1N(C)C | 6.3 µg/mL (≈ 6.7 µM) | 6.3 µg/mL (≈ 6.7 µM) | 100 µg/mL (≈ 106 µM) |  | > 100000 nM
